Measured values taken from ChEMBL document CHEMBL1154008, “Synthesis and in vitro activity of new tetrahydronaphtho[1,2-b]azepine derivatives against Trypanosoma cruzi and Leishmania chagasi parasites” (Bioorg Med Chem Lett, 2009).

Tests used:
[1] = Cytotoxicity against human THP1 cells after 72 hrs by MTT assay; format: cell-based; conditions: THP-1 cells
Method in brief: (§1)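 Vero or transformed THP-1 cells exposed to a 3-fold compound dilution series, in triplicate, for 72 h at 37 °C. Toxicity read by MTT reduction. CC50/CC90 taken as the concentrations killing 50% or 90% of cells. Values are representative of one experiment out of three.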

Leishmania chagasi = experiment: Antiparasitic activity against Leishmania chagasi MHOM/BR/74/PP75 promastigotes infected in human THP1 cells after 72 hrs; conditions: MHOM/BR/74/PP75, THP-1, 72 h
[2] = Selectivity index, ratio of CC50 for african green monkey Vero cells to IC50 for Trypanosoma cruzi 320I04 epimastigotes; format: functional
Method in brief: (§2)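 SI calculated as Vero CC50 divided by T. cruzi IC50, or THP-1 CC50 divided by L. chagasi IC50. Both values come from 72 h exposures: parasites at 27 °C, mammalian cells at 37 °C with MTT read-out.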

Trypanosoma cruzi [3] = experiment: Antiparasitic activity against Trypanosoma cruzi 320I04 epimastigotes […] after 72 hrs; format: functional, organism-based
Method in brief: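 Free parasite forms (T. cruzi 320I04 epimastigotes; L. chagasi MHOM/BR/74/PP75 promastigotes) exposed to compounds for 72 h at 27 °C. IC50/IC90 taken as the concentrations giving 50% or 90% growth inhibition. Values are representative of one experiment out of three.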

[4] = Selectivity index, ratio of CC50 for human THP1 cells to IC50 for Leishmania chagasi MHOM/BR/74/PP75 promastigotes; format: functional, THP-1; method in brief: as §2
[5] = Selectivity index, ratio of CC50 for african green monkey Vero cells to IC50 for Trypanosoma cruzi 320I04 intracellular amastigotes; format: functional
[6] = Cytotoxicity against african green monkey Vero cells after 72 hrs by MTT assay; format: cell-based; conditions: chlorocebus sabaeus; method in brief: as §1
Trypanosoma cruzi [7] = experiment: Antiparasitic activity against Trypanosoma cruzi 320I04 intracellular amastigotes infected in african green monkey Vero cells after 72 hrs; format: functional, organism-based; conditions: 320I04, Vero

SMILES | CC50 at 72 h [1] [µM] | CC90 at 72 h [1] [µM] | IC50 (Leishmania chagasi) [µM] | IC90 (Leishmania chagasi) [µM] | Ratio CC50/IC50 [2] | IC50 (Trypanosoma cruzi [3]) [µM] | IC90 (Trypanosoma cruzi [3]) [µM] | Ratio CC50/IC50 [4] | Ratio CC50/IC50 [5] | CC50 at 72 h [6] [µM] | CC90 at 72 h [6] [µM] | IC50 (Trypanosoma cruzi [7]) [µM] | IC90 (Trypanosoma cruzi [7]) [µM]
COc1cccc([C@@H]2C[C@@H]3Cc4ccc5ccccc5c4N2O3)c1 | > 300 | > 300 | 16.4 | 49.5 | >3.6 | 82.7 | > 300 | >18.3 | >3.3 | > 300 | > 300 | 89.6 | > 100
O[C@@H]1Cc2ccc3ccccc3c2N[C@H](c2ccc(Cl)cc2)C1 | 36.2 | 122 | 25.9 | 52.9 | 29.7 | 3.2 | 24.8 | 1.4 | <1 | 95 | > 250 | > 100 | > 100
Fc1ccc([C@@H]2C[C@@H]3Cc4ccc5ccccc5c4N2O3)cc1 | > 300 | > 300 | 70.4 | 113 | >3.3 | 90.5 | > 300 | >4.3 | >3 | > 300 | > 300 | > 100 | > 100
O[C@@H]1Cc2ccc3ccccc3c2N[C@H](c2ccccc2)C1 | 102 | > 300 | 46 | 67.1 | 18.9 | 5.7 | 35.1 | 2.2 | 5.6 | 108 | > 268 | 19.3 | > 30
Clc1ccccc1[C@@H]1C[C@@H]2Cc3ccc4ccccc4c3N1O2 | > 300 | > 300 | 184 | > 300 | 0.4 | 100 | 293 | >1.6 | <0.4 | 37.2 | > 300 | > 100 | > 100
O[C@@H]1Cc2ccc3ccccc3c2N[C@H](c2ccc(Cl)cc2Cl)C1 | 79.4 | 92.7 | 11 | 28.2 | 45.4 | 1 | 19.4 | 7.2 | <1.5 | 45.4 | > 200 | > 30 | > 30
Clc1cccc([C@@H]2C[C@@H]3Cc4ccc5ccccc5c4N2O3)c1 | > 300 | > 300 | 32.7 | > 300 | >23.8 | 12.6 | 80.1 | >9.2 | >22.9 | > 300 | > 300 | 13.1 | > 100
O[C@@H]1Cc2ccc3ccccc3c2N[C@H](c2ccc(Br)cc2)C1 | 79 | > 200 | 18.5 | 37.1 | 6.5 | 10.2 | 15.9 | 4.3 | 6.7 | 66.1 | > 200 | 9.9 | 29.7
O=[N+]([O-])c1ccccc1[C@@H]1C[C@@H]2Cc3ccc4ccccc4c3N1O2 | > 300 | > 300 | 40.9 | 209 | 28.7 | 1.4 | 29.3 | >7.3 | <0.4 | 40.2 | > 300 | > 100 | > 100
Brc1ccc([C@@H]2C[C@@H]3Cc4ccc5ccccc5c4N2O3)cc1 | > 250 | > 250 | 73.4 | > 250 | 21.9 | 11.4 | 176 | >3.4 |  | > 250 | > 250 | > 100 | > 100
O[C@@H]1Cc2ccc3ccccc3c2N[C@H](c2ccc(F)cc2)C1 | 81.9 | > 250 | 21 | 120 | 91.4 | 1.1 | 11.6 | 3.9 | 6.8 | 100 | > 250 | 14.8 | > 30
Cc1cccc([C@@H]2C[C@@H]3Cc4ccc5ccccc5c4N2O3)c1 | > 300 | > 300 | 35.2 | 41.2 | >17.6 | 17 | 44.1 | >8.5 | >3 | > 300 | > 300 | > 100 | > 100
Brc1cccc([C@@H]2C[C@@H]3Cc4ccc5ccccc5c4N2O3)c1 | > 250 | > 250 | 10.4 | 31.3 | >14.3 | 17.5 | 82.3 | >24 | >13.6 | > 250 | > 250 | 18.4 | 76.3
Clc1ccc([C@@H]2C[C@@H]3Cc4ccc5ccccc5c4N2O3)cc1 | > 300 | > 300 | 35.4 | 43.1 | 7.4 | 38.8 | 105 | >8.5 | >17.7 | 287 | > 300 | 16.2 | 83.4
O[C@@H]1Cc2ccc3ccccc3c2N[C@H](c2ccccc2Cl)C1 | 66.1 | > 300 | 30.6 | 64.6 | 193 | 0.5 | 11 | 2.2 | 9.1 | 96.5 | > 250 | 10.6 | > 30
CC1CS(=O)(=O)CCN1/N=C/c1ccc([N+](=O)[O-])o1 (centres undefined) [NIFURTIMOX] |  |  |  |  |  | 4.8 | 17 |  |  | 114 | > 300 |  | 11
C[C@@H]1[C@H](O)[C@@H](C)/C=C/C=C/C=C/C=C/C=C/C=C/C=C/[C@H](O[C@@H]2O[C@H](C)[C@@H](O)[C@H](N)[C@@H]2O)C[C@@H]2O[C@](O)(C[C@@H](O)C[C@@H](O)[C@H](O)CC[C@@H](O)C[C@@H](O)CC(=O)O[C@H]1C)C[C@H](O)[C@H]2C(=O)O [AMPHOTERICIN B] | 0.17 | 0.18 | 0.01 | 0.03 |  |  |  | 17 |  |  |  |  | 
